Assay results: ChEMBL document CHEMBL2151038, “Synthesis, characterization and biological evaluation of some novel 2,4-thiazolidinediones as potential cytotoxic, antimicrobial and antihyperglycemic agents” (Bioorg Med Chem Lett, 2012)
≈ marks a conversion by molar mass, not a printed value.

Columns and labels:
[1] = system: Aspergillus niger; test: Antifungal activity against Aspergillus niger NCIM 548 after 48 hrs by NCCLS agar well diffusion method; format: functional; settings: NCIM 548, 48 h
Outline: (§1)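 Spore suspensions in sterile distilled water adjusted to 10⁶ CFU/mL, 0.1 mL spread on potato-dextrose agar. 6 mm wells received 0.1 mL compound in 1% DMSO (final 16–512 µg/mL). Controls: 1% DMSO and ketoconazole (16 µg/mL). Triplicate plates, 48 h at 28 ± 0.2 °C. MIC = lowest concentration completely inhibiting growth.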

[2] = system: Micrococcus luteus; test: Antibacterial activity against Micrococcus luteus NCIM 2155 after 24 hrs by NCCLS agar well diffusion method; format: functional; settings: NCIM 2155, 24 h
Outline: (§2)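 Nutrient agar seeded with 0.1 mL bacterial suspension (10⁵ CFU/mL in 0.85% saline). 6 mm wells filled with 0.1 mL compound. Plates in triplicate, 37 ± 0.5 °C for 24 h. MIC = lowest concentration giving complete growth inhibition.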

[3] = system: Bacillus pumilus; test: Antibacterial activity against Bacillus pumilus NCIM 2327 after 24 hrs by NCCLS agar well diffusion method; format: functional; settings: NCIM 2327, 24 h; outline: as §2
[4] = system: Rattus norvegicus; test: Antihyperglycemic activity in streptozotocin-induced type 2 diabetic Wistar albino rat assessed as reduction in plasma glucose level at 30 mg/kg, po by glucometer; format: functional
Outline: (§3)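 Wistar albino rats of either sex, 150–200 g, fasted 16 h. Diabetes induced by nicotinamide 150 mg/kg, then STZ 65 mg/kg in citrate buffer pH 4.5. Glucose confirmed after 48 h. Groups of six. Oral dosing as 0.25% sodium CMC suspension at 10, 30 or 50 mg/kg. Rosiglitazone was the reference. Retro-orbital plasma glucose measured by glucometer before dosing and at 1, 2, 4, 6, 8, 12 and 24 h. Results as mean ± SEM, compared by ANOVA, t-test and Dunnett's test.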

[5] = system: Proteus vulgaris; test: Antibacterial activity against Proteus vulgaris NCIM 2813 after 24 hrs by NCCLS agar well diffusion method; format: functional; settings: NCIM 2813, 24 h; outline: as §2
[6] = Toxicity in mouse assessed as changes in vital functions; format: organism-based; settings: in vivo
[7] = system: Staphylococcus aureus; test: Antibacterial activity against Staphylococcus aureus NCIM 2079 after 24 hrs by NCCLS agar well diffusion method; format: functional; settings: NCIM 2079, 24 h; outline: as §2
[8] = system: Klebsiella pneumoniae; test: Antibacterial activity against Klebsiella pneumoniae NCIM 5082 after 24 hrs by NCCLS agar well diffusion method; format: functional; settings: NCIM 5082, 24 h; outline: as §2
[9] = system: Penicillium chrysogenum; test: Antifungal activity against Penicillium chrysogenum NCIM 738 after 48 hrs by NCCLS agar well diffusion method; format: functional; settings: NCIM 738, 48 h; outline: as §1
[10] = system: Artemia salina; test: Cytotoxicity in brine shrimps larvae assessed as mortality after 24 hrs; format: functional; settings: read-out: ED50 (the source's name)
Outline: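 Artemia salina nauplii hatched 38 h under constant aeration in sterile brine (sea salt 38 g/L, pH 8.5 with 1 N NaOH). Ten nauplii per vial were exposed to a range of compound concentrations at 37 °C for 24 h under incandescent light, alongside vehicle-treated controls. Survivors were counted, % lethality was taken from mean survivors versus control, and ED50 came from probit analysis.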

[11] = system: Bacillus subtilis; test: Antibacterial activity against Bacillus subtilis NCIM 2063 after 24 hrs by NCCLS agar well diffusion method; format: functional; settings: NCIM 2063, 24 h; outline: as §2
[12] = system: Aspergillus oryzae; test: Antifungal activity against Aspergillus oryzae NCIM 643 after 48 hrs by NCCLS agar well diffusion method; format: functional; settings: NCIM 643, 48 h; outline: as §1
[13] = system: Rattus norvegicus; test: Antihyperglycemic activity in streptozotocin-induced type 2 diabetic Wistar albino rat assessed as reduction in plasma glucose level at 10 mg/kg, po by glucometer; format: functional; outline: as §3
[14] = system: Pseudomonas aeruginosa; test: Antibacterial activity against Pseudomonas aeruginosa NCIM 2036 after 24 hrs by NCCLS agar well diffusion method; format: functional; settings: NCIM 2036, 24 h; outline: as §2
[15] = system: Rattus norvegicus; test: Antihyperglycemic activity in po dosed streptozotocin-induced type 2 diabetic Wistar albino rat assessed as reduction in plasma glucose level by glucometer; format: functional, organism-based; outline: as §3
[16] = system: Rattus norvegicus; test: Antihyperglycemic activity in streptozotocin-induced type 2 diabetic Wistar albino rat assessed as reduction in plasma glucose level at 50 mg/kg, po by glucometer; format: functional; outline: as §3
[17] = system: Candida albicans; test: Antifungal activity against Candida albicans NCIM 3102 after 48 hrs by NCCLS agar well diffusion method; format: functional; settings: NCIM 3102, 48 h; outline: as §1
[18] = system: Escherichia coli; test: Antibacterial activity against Escherichia coli NCIM 2065 after 24 hrs by NCCLS agar well diffusion method; format: functional; settings: NCIM 2065, 24 h; outline: as §2

Structure (SMILES)	MIC [1] [µg/mL]	MIC [2] [µg/mL]	MIC [3] [µg/mL]	Activity [4] [mg/dL]	MIC [5] [µg/mL]	MTD [6] [mg/kg]	MIC [7] [µg/mL]	MIC [8] [µg/mL]	MIC [9] [µg/mL]	EC50 [10] [µg/mL]	MIC [11] [µg/mL]	MIC [12] [µg/mL]	Activity [13] [mg/dL]	MIC [14] [µg/mL]	Activity [15]	Activity [16] [mg/dL]	MIC [17] [µg/mL]	MIC [18] [µg/mL]
O=C1NC(=O)/C(=C/c2ccc(/C=C/C(=O)c3cc(OCc4ccccc4)cc(OCc4ccccc4)c3)cc2)S1	16 (≈ 29.2 µM)	16 (≈ 29.2 µM)	16 (≈ 29.2 µM)	26.87	32 (≈ 58.4 µM)	2000	16 (≈ 29.2 µM)	16 (≈ 29.2 µM)	16 (≈ 29.2 µM)	26.8 (≈ 49 µM)	16 (≈ 29.2 µM)	16 (≈ 29.2 µM)	21.76	16 (≈ 29.2 µM)	Dose-dependent effect	30.12	16 (≈ 29.2 µM)	32 (≈ 58.4 µM)
Nc1cccc(C(=O)/C=C/c2ccc(/C=C3\SC(=O)NC3=O)cc2)c1	64 (≈ 183 µM)	256 (≈ 731 µM)	256 (≈ 731 µM)	15.36	256 (≈ 731 µM)	2000	256 (≈ 731 µM)	256 (≈ 731 µM)	256 (≈ 731 µM)	33.2 (≈ 94.7 µM)	256 (≈ 731 µM)	128 (≈ 365 µM)	12.14	128 (≈ 365 µM)	Dose-dependent effect	21.66	256 (≈ 731 µM)	64 (≈ 183 µM)
O=C1NC(=O)/C(=C/c2ccc(/C=C/C(=O)c3cc(O)ccc3O)cc2)S1	256 (≈ 697 µM)	512 (≈ 1390 µM)	256 (≈ 697 µM)	38.86	512 (≈ 1390 µM)	2000	256 (≈ 697 µM)	256 (≈ 697 µM)	128 (≈ 348 µM)	46.7 (≈ 127 µM)	512 (≈ 1390 µM)	256 (≈ 697 µM)	30.74	512 (≈ 1390 µM)	Dose-dependent effect	47.73	128 (≈ 348 µM)	256 (≈ 697 µM)
O=C1NC(=O)/C(=C/c2ccc(/C=C/C(=O)c3ccc([N+](=O)[O-])cc3)cc2)S1	512 (≈ 1350 µM)	512 (≈ 1350 µM)	512 (≈ 1350 µM)	16.74	512 (≈ 1350 µM)	2000	512 (≈ 1350 µM)	512 (≈ 1350 µM)	256 (≈ 673 µM)	49.3 (≈ 130 µM)	256 (≈ 673 µM)	512 (≈ 1350 µM)	13.63	256 (≈ 673 µM)	Dose-dependent effect	22.73	256 (≈ 673 µM)	512 (≈ 1350 µM)
COc1cccc(C(=O)/C=C/c2ccc(/C=C3\SC(=O)NC3=O)cc2)c1	64 (≈ 175 µM)	256 (≈ 701 µM)	128 (≈ 350 µM)	28.73	256 (≈ 701 µM)	2000	128 (≈ 350 µM)	128 (≈ 350 µM)	256 (≈ 701 µM)	18.7 (≈ 51.2 µM)	128 (≈ 350 µM)	256 (≈ 701 µM)	16.41	128 (≈ 350 µM)	Dose-dependent effect	34.61	128 (≈ 350 µM)	128 (≈ 350 µM)
Cc1ccc(C(=O)/C=C/c2ccc(/C=C3\SC(=O)NC3=O)cc2)cc1	256 (≈ 733 µM)	64 (≈ 183 µM)	32 (≈ 91.6 µM)	21.81	64 (≈ 183 µM)	2000	32 (≈ 91.6 µM)	64 (≈ 183 µM)	64 (≈ 183 µM)	19.7 (≈ 56.3 µM)	32 (≈ 91.6 µM)	64 (≈ 183 µM)	17.66	32 (≈ 91.6 µM)	Dose-dependent effect	28.72	256 (≈ 733 µM)	32 (≈ 91.6 µM)
